Reference: ChEMBL document CHEMBL1250498, “Design, synthesis and pro-apoptotic antitumour properties of indole-based 3,5-disubstituted oxadiazoles” (Eur J Med Chem, 2010)

How the values were obtained:
[1] = Anticancer activity against human COLO320 cells after 72 hrs by WST-1 assay; assay type: functional, cell-based; details: COLO 320, 72 h
Method in brief: (§1)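 Cells grown in DMEM with 2 mM L-glutamine, 10% FBS, 2.5% horse serum, penicillin and streptomycin, 37 °C, 5% CO2. Seeded at 2 × 10³/well, exposed 72 h to 0.1–50 µM (DMSO ≤0.2% in medium). WST-1 formazan absorbance read at 450 nm. Inhibition taken as % absorbance reduction versus control; IC50 from non-linear least-squares fit. Triplicate, independent experiments averaged.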

MIA PaCa-2 [2] = experiment: Anticancer activity against human MIAPaCa2 cells after 72 hrs by WST-1 assay; assay type: functional, cell-based; details: MIA PaCa-2, 72 h; method in brief: as §1
MCF7 = experiment: Anticancer activity against human MCF7 cells after 72 hrs by WST-1 assay; assay type: functional, cell-based; details: MCF7, 72 h; method in brief: as §1
Jurkat = experiment: Anticancer activity against human Jurkat cells after 72 hrs by WST-1 assay; assay type: functional, cell-based; method in brief: as §1
COLO 320 [3] = experiment: Induction of apoptosis in human COLO320 cells assessed as increase in intraneucleosomal DNA fragmentation at 100 uM after 24 hrs by ELISA relative to control; assay type: functional
Method in brief: (§2)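 Dosed at 100 µM for 24 h. Trypsin-harvested cells pooled with detached cells. Cytoplasmic histone-associated DNA fragments (released nucleosomes) measured by sandwich ELISA using a mouse monoclonal anti-DNA/histone antibody. Given as fold over untreated control; duplicate, mean ± SEM.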

COLO 320 [4] = experiment: Induction of apoptosis in human COLO320 cells assessed as increase in caspase 3/7 activation at 100 uM after 24 hrs by spectrophotometry relative to control; assay type: functional
Method in brief: (§3)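 Seeded at 7 × 10³/well and dosed 100 µM for 24 h. Caspase-3/7 substrate then added; fluorescence read with excitation 485 nm and emission 530 nm. Result given as the ratio of treated-cell signal to untreated vehicle-only cells.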

MIA PaCa-2 [5] = experiment: Induction of apoptosis in human MIAPaCa2 cells assessed as increase in intraneucleosomal DNA fragmentation at 100 uM after 24 hrs by ELISA relative to control; assay type: functional; method in brief: as §2
MIA PaCa-2 [6] = experiment: Induction of apoptosis in human MIAPaCa2 cells assessed as increase in caspase 3/7 activation at 100 uM after 24 hrs by spectrophotometry relative to control; assay type: functional; method in brief: as §3

Cc1noc(-c2cc3ccccc3[nH]2)n1
IC50 [1]: 11.8 µM | IC50 (MIA PaCa-2 [2]): 30.5 µM | IC50 (MCF7): > 50 µM | IC50 (Jurkat): > 50 µM

FC(F)(F)c1ccc(-c2noc(-c3sccc3Cl)n2)cc1
IC50 [1]: 1.2 µM | IC50 (MIA PaCa-2 [2]): > 50 µM | IC50 (MCF7): > 50 µM | IC50 (Jurkat): > 50 µM

Clc1ccc(-c2noc(-c3cc4ccccc4[nH]3)n2)cc1
IC50 [1]: 13.9 µM | fold change (FC) (COLO 320 [3]): 3 | fold change (FC) (COLO 320 [4]): 0.3 | IC50 (MIA PaCa-2 [2]): 19.2 µM | fold change (FC) (MIA PaCa-2 [5]): 1 | IC50 (MCF7): > 50 µM | fold change (FC) (MIA PaCa-2 [6]): 1.2 | IC50 (Jurkat): > 50 µM

Nc1noc(-c2cc3ccccc3[nH]2)n1
IC50 [1]: 27.7 µM | IC50 (MIA PaCa-2 [2]): 18.7 µM | IC50 (MCF7): > 50 µM | IC50 (Jurkat): > 50 µM

c1ccc(-c2noc(-c3cc4ccccc4[nH]3)n2)cc1
IC50 [1]: 12 µM | fold change (FC) (COLO 320 [3]): 2.5 | fold change (FC) (COLO 320 [4]): 3.1 | IC50 (MIA PaCa-2 [2]): 22 µM | fold change (FC) (MIA PaCa-2 [5]): 1.4 | IC50 (MCF7): 45.7 µM | fold change (FC) (MIA PaCa-2 [6]): 1.2 | IC50 (Jurkat): > 50 µM

Cc1noc(-c2cc3cc(F)ccc3[nH]2)n1
IC50 [1]: 18.1 µM | fold change (FC) (COLO 320 [3]): 1 | fold change (FC) (COLO 320 [4]): 1.5 | IC50 (MIA PaCa-2 [2]): 19.4 µM | fold change (FC) (MIA PaCa-2 [5]): 7.3 | IC50 (MCF7): 12.4 µM | fold change (FC) (MIA PaCa-2 [6]): 1.3 | IC50 (Jurkat): 22.9 µM

COc1ccc(-c2noc(-c3cc4ccccc4[nH]3)n2)cc1
IC50 [1]: 27.7 µM | IC50 (MIA PaCa-2 [2]): > 50 µM | IC50 (MCF7): > 50 µM | IC50 (Jurkat): > 50 µM

Clc1ccc2[nH]c(-c3nc(-c4ccccc4)no3)cc2c1
IC50 [1]: 16.5 µM | fold change (FC) (COLO 320 [3]): 2.1 | fold change (FC) (COLO 320 [4]): 1.3 | IC50 (MIA PaCa-2 [2]): 23.1 µM | fold change (FC) (MIA PaCa-2 [5]): 1.9 | IC50 (MCF7): 29.1 µM | fold change (FC) (MIA PaCa-2 [6]): 1.9 | IC50 (Jurkat): > 50 µM

Cc1noc(-c2cc3cc(Cl)ccc3[nH]2)n1
IC50 [1]: 19.5 µM | IC50 (MIA PaCa-2 [2]): > 50 µM | IC50 (MCF7): 34.4 µM | IC50 (Jurkat): 21.6 µM

Oc1ccc2[nH]c(-c3nc(-c4ccccc4)no3)cc2c1
IC50 [1]: 15.7 µM | fold change (FC) (COLO 320 [3]): 4.3 | fold change (FC) (COLO 320 [4]): 3.6 | IC50 (MIA PaCa-2 [2]): 13 µM | fold change (FC) (MIA PaCa-2 [5]): 7.3 | IC50 (MCF7): 26 µM | fold change (FC) (MIA PaCa-2 [6]): 0.7 | IC50 (Jurkat): 26.9 µM

Cn1c(-c2nc(-c3ccc(Cl)cc3)no2)cc2cc(Cl)ccc21
IC50 [1]: 16.9 µM | IC50 (MIA PaCa-2 [2]): > 50 µM | IC50 (MCF7): > 50 µM | IC50 (Jurkat): > 50 µM

Clc1ccc(-c2noc(-c3cc4cc(Cl)ccc4[nH]3)n2)cc1
IC50 [1]: 25 µM | IC50 (MIA PaCa-2 [2]): > 50 µM | IC50 (MCF7): > 50 µM | IC50 (Jurkat): > 50 µM

COc1ccc(-c2noc(-c3cc4cc(Cl)ccc4[nH]3)n2)cc1
IC50 [1]: 9.6 µM | fold change (FC) (COLO 320 [3]): 1.2 | fold change (FC) (COLO 320 [4]): 4.2 | IC50 (MIA PaCa-2 [2]): 7.8 µM | fold change (FC) (MIA PaCa-2 [5]): 1.4 | IC50 (MCF7): > 50 µM | fold change (FC) (MIA PaCa-2 [6]): 1.4 | IC50 (Jurkat): > 50 µM

Fc1ccc2[nH]c(-c3nc(-c4ccccc4)no3)cc2c1
IC50 [1]: 10.8 µM | fold change (FC) (COLO 320 [3]): 5.3 | fold change (FC) (COLO 320 [4]): 4.4 | IC50 (MIA PaCa-2 [2]): 33.6 µM | fold change (FC) (MIA PaCa-2 [5]): 6.9 | IC50 (MCF7): 35 µM | fold change (FC) (MIA PaCa-2 [6]): 1.2 | IC50 (Jurkat): 33.8 µM

Fc1ccc2[nH]c(-c3nc(-c4ccc(Cl)cc4)no3)cc2c1
IC50 [1]: > 50 µM | IC50 (MIA PaCa-2 [2]): > 50 µM | IC50 (MCF7): > 50 µM | IC50 (Jurkat): > 50 µM

COc1ccc(-c2noc(-c3cc4cc(OC)ccc4[nH]3)n2)cc1
IC50 [1]: 28.3 µM | fold change (FC) (COLO 320 [3]): 1.2 | fold change (FC) (COLO 320 [4]): 1.1 | IC50 (MIA PaCa-2 [2]): 5.6 µM | fold change (FC) (MIA PaCa-2 [5]): 1.9 | IC50 (MCF7): > 50 µM | fold change (FC) (MIA PaCa-2 [6]): 2 | IC50 (Jurkat): > 50 µM

O=[N+]([O-])c1ccc2[nH]c(-c3nc(-c4ccccc4)no3)cc2c1
IC50 [1]: 12.5 µM | IC50 (MIA PaCa-2 [2]): > 50 µM | IC50 (MCF7): > 50 µM | IC50 (Jurkat): > 50 µM

O=[N+]([O-])c1ccc2[nH]c(-c3nc(-c4ccc(Cl)cc4)no3)cc2c1
IC50 [1]: 7.7 µM | fold change (FC) (COLO 320 [3]): 1.8 | fold change (FC) (COLO 320 [4]): 6.4 | IC50 (MIA PaCa-2 [2]): 17.6 µM | fold change (FC) (MIA PaCa-2 [5]): 2.7 | IC50 (MCF7): > 50 µM | fold change (FC) (MIA PaCa-2 [6]): 23.9 | IC50 (Jurkat): > 50 µM

COc1ccc2[nH]c(-c3nc(-c4ccc(Cl)cc4)no3)cc2c1
IC50 [1]: 12.8 µM | fold change (FC) (COLO 320 [3]): 1.8 | fold change (FC) (COLO 320 [4]): 4.5 | IC50 (MIA PaCa-2 [2]): 22.7 µM | fold change (FC) (MIA PaCa-2 [5]): 1.2 | IC50 (MCF7): > 50 µM | fold change (FC) (MIA PaCa-2 [6]): 10.1 | IC50 (Jurkat): > 50 µM

COc1ccc(-c2noc(-c3cc4ccccc4n3C)n2)cc1
IC50 [1]: > 50 µM | IC50 (MIA PaCa-2 [2]): 23.1 µM | IC50 (MCF7): > 50 µM | IC50 (Jurkat): > 50 µM

COc1ccc(-c2noc(-c3cc4cc(F)ccc4[nH]3)n2)cc1
IC50 [1]: 14.8 µM | fold change (FC) (COLO 320 [3]): 1.4 | fold change (FC) (COLO 320 [4]): 2.1 | IC50 (MIA PaCa-2 [2]): 10.3 µM | fold change (FC) (MIA PaCa-2 [5]): 2.2 | IC50 (MCF7): > 50 µM | fold change (FC) (MIA PaCa-2 [6]): 5 | IC50 (Jurkat): > 50 µM

COc1ccc2[nH]c(-c3nc(-c4ccccc4)no3)cc2c1
IC50 [1]: 18.7 µM | IC50 (MIA PaCa-2 [2]): 32.6 µM | IC50 (MCF7): > 50 µM | IC50 (Jurkat): > 50 µM

COc1ccc2[nH]c(-c3nc(C)no3)cc2c1
IC50 [1]: 10.4 µM | IC50 (MIA PaCa-2 [2]): > 50 µM | IC50 (MCF7): 16.7 µM | IC50 (Jurkat): 19.9 µM
